Consider 10 compounds from the M2OR odorant receptor database.

Common to all, as to settings: stereoisomer not certain
For assay [1], the target named is T1, UniProt L7MU75.
T1 sequence (whole entry): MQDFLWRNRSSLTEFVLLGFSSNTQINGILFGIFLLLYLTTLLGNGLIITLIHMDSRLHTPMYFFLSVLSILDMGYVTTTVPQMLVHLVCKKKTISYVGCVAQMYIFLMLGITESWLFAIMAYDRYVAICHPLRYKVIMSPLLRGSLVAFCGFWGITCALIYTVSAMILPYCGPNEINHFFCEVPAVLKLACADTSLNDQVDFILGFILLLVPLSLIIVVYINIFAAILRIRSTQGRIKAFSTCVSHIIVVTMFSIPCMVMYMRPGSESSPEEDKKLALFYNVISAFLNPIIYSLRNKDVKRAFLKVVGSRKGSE
In short, it runs like this:
(§1)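 Values were gathered from published papers (main text and supplementary material), with extra details requested from the original authors when needed, and checked for typos and inconsistencies. Each receptor–molecule pair is called responsive (active) if the original authors judged the measured signal statistically different from baseline, and non-responsive (inactive) otherwise. Assay methods varied by source, often transient mammalian cell-line luciferase assays. Recorded details include cell line, G-protein, co-transfected protein and tags.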

The target in assay [2] is T2, UniProt L7N210.
T2 sequence (whole entry): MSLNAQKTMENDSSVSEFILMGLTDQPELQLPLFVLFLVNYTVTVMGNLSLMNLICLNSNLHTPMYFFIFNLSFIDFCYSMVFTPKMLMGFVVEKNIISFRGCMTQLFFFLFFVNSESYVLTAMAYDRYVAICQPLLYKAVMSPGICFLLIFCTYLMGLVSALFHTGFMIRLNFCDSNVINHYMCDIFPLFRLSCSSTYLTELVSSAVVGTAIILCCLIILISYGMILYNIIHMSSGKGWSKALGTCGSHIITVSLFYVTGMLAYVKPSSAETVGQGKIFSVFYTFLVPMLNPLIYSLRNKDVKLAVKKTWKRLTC
In short, it runs like this:
as §1

Assay [3] deals with T3, UniProt Q3KPB0.
T3 sequence (whole entry): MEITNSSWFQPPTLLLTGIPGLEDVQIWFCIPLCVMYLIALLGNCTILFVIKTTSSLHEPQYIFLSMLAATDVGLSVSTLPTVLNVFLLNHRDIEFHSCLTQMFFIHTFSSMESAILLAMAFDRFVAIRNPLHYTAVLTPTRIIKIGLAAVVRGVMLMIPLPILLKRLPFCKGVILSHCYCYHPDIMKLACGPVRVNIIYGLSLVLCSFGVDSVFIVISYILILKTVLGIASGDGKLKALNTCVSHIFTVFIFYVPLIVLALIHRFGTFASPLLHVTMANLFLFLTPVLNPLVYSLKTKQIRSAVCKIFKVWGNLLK
The essentials:
as §1

Assay [4] has as its target T4, UniProt Q3U0P3.
T4 sequence (whole entry): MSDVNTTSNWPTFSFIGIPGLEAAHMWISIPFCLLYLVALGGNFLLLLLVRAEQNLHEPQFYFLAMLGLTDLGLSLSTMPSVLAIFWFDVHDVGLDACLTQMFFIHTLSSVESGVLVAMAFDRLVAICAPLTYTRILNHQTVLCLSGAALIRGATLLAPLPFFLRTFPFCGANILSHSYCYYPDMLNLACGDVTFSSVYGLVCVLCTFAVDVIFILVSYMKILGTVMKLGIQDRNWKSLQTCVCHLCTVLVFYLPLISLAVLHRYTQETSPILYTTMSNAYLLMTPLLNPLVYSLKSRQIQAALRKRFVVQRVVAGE
In short, it runs like this: as §1

Assay [5] addresses T5, UniProt Q7TQU8.
T5 sequence (whole entry): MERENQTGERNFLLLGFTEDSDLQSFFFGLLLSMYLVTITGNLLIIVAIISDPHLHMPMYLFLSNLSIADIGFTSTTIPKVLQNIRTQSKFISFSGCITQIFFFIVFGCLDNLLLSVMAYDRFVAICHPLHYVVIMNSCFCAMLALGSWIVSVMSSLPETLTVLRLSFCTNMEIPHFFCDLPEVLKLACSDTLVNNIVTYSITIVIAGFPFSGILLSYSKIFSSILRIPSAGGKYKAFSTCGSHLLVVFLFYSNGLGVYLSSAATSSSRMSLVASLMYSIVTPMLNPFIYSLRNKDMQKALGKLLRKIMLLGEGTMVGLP
In short, it runs like this:
as §1

For assay [6], the target named is T6, UniProt Q7TQV4.
T6 sequence (whole entry): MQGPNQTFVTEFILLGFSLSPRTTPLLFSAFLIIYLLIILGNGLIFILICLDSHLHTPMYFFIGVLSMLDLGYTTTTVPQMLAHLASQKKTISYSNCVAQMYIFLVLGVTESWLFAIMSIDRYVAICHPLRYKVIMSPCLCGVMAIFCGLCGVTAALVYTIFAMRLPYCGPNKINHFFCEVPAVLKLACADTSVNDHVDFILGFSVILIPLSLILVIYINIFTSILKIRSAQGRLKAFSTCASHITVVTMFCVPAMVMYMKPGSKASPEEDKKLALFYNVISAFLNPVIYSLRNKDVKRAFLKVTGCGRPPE
In short, it runs like this:
as §1

Assay [7] has as its target T7, UniProt Q7TR71.
T7 sequence (whole entry): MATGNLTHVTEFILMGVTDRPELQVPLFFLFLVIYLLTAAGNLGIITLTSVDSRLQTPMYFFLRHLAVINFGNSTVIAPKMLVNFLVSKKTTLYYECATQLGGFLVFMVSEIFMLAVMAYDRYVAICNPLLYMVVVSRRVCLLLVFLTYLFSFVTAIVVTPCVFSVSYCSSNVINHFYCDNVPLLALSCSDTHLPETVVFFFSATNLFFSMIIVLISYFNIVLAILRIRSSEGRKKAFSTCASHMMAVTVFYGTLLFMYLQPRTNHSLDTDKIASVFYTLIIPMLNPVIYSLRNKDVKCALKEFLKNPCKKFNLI
The essentials:
as §1

Assay [8] deals with T8, UniProt Q7TR79.
T8 sequence (whole entry): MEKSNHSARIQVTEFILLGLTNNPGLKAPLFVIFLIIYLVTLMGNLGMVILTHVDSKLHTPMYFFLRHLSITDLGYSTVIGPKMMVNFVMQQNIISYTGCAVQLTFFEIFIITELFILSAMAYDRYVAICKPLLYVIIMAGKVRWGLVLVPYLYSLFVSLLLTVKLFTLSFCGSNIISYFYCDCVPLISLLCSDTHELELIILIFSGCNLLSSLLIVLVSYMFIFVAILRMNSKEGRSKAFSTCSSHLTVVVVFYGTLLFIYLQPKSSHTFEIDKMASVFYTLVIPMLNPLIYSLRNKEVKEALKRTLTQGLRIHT
The essentials: as §1

Assay [9] deals with T9, UniProt Q7TRA3.
T9 sequence (whole entry): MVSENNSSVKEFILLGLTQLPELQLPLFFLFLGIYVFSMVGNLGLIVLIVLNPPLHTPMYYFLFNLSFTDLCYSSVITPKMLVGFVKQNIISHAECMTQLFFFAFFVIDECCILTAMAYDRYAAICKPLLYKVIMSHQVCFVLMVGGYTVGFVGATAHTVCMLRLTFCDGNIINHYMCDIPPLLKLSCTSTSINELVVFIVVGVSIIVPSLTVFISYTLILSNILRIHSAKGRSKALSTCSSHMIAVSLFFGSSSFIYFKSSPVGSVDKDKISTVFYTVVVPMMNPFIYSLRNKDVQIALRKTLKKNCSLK
The essentials:
as §1

For assay [10], the target named is T10, UniProt Q7TRE4.
T10 sequence (whole entry): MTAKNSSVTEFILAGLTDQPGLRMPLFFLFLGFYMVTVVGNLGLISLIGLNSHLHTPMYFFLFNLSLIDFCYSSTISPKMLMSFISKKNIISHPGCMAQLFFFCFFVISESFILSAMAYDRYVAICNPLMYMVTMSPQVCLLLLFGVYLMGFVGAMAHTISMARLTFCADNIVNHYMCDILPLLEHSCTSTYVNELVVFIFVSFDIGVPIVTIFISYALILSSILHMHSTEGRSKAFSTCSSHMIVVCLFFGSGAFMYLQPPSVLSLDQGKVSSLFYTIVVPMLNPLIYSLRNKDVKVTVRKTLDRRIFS
The essentials: as §1

Assay [11] has as its target T11, UniProt Q7TRM0.
T11 sequence (whole entry): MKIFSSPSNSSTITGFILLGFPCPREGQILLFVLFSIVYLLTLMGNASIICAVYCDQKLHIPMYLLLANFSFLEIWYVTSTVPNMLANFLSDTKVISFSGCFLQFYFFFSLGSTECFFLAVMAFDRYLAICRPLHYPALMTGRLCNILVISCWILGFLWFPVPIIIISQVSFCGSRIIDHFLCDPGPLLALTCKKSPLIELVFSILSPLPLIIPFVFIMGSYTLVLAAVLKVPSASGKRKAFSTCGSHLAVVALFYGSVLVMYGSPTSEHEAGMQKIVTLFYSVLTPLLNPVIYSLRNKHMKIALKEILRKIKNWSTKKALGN
The essentials: as §1

The target in assay [12] is T12, UniProt Q7TRN9.
T12 sequence (whole entry): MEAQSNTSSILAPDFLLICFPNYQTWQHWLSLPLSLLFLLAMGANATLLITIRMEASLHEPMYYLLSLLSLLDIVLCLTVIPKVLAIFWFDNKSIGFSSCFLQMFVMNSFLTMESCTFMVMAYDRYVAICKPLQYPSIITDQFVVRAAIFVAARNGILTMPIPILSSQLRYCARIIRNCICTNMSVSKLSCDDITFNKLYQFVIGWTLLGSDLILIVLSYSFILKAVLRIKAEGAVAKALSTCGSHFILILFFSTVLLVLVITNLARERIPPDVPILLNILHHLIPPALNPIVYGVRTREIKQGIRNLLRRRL
In short, it runs like this: as §1

For `CC12CCC(CC1=O)C2(C)C` (stereo unspecified), the “odorant receptor agonist call” value in assay [1], in assay [2], in assay [3], in [4], in [5] and in assay [6] was “inactive” in each case. The “odorant receptor agonist call” value in [8], in assay [9] and in assay [10] was “inactive” in each case. Besides, the “odorant receptor agonist call” value in [7] was “active”.

Regarding `CCOC(=O)C(C)C`, the “odorant receptor agonist call” value in assay [1], in [2], in [3], in assay [4], in assay [5] and in [6] was “inactive” in each case. The “odorant receptor agonist call” value in [7], in assay [8], in [9] and in assay [10] was “inactive” in each case.

As for `Cc1occc1SSc1ccoc1C`, the “odorant receptor agonist call” value in [1], in [2], in assay [3], in assay [4] and in assay [8] was “inactive” each time. The “odorant receptor agonist call” value in [5] was “active”.

For the compound `CCCCCCCCCC(=O)[O-].[H+]`, the “odorant receptor agonist call” value in assay [1], in [2], in [3], in assay [4], in assay [5] and in assay [6] was “inactive” throughout. For the same compound, the “odorant receptor agonist call” value in [7], in [8], in assay [9] and in assay [10] was “inactive” in each case.

With `CC(C)=CCCC(C)CCO` (stereo unspecified), the “odorant receptor agonist call” value in [1], in assay [2], in [3], in [4], in assay [5] and in assay [6] was “inactive” in each case. Also, the “odorant receptor agonist call” value in [7], in assay [8], in assay [9] and in assay [10] was “inactive” each time.

For the compound `CC(C)CS`, the “odorant receptor agonist call” value in assay [1], in assay [2], in assay [3], in assay [4], in assay [5] and in [8] was “inactive” each time.

For the compound `CCCCC(=O)O`, the “odorant receptor agonist call” value in [1], in [2], in assay [3], in assay [4], in assay [5] and in assay [6] was “inactive” each time. Also, the “odorant receptor agonist call” value in assay [7], in assay [8], in [9], in [10], in [11] and in assay [12] was “inactive” throughout.

As for `CCCCCCCCO`, the “odorant receptor agonist call” value in assay [1], in assay [2], in assay [3], in [4], in assay [5] and in [6] was “inactive” in each case. Moreover, the “odorant receptor agonist call” value in assay [7], in assay [8], in assay [9], in assay [10] and in [11] was “inactive” throughout. Besides, the “odorant receptor agonist call” value in [12] was “active”.

For `COc1cc(C(=O)O)ccc1O`, the “odorant receptor agonist call” value in assay [1], in assay [2], in [3], in assay [4], in assay [5] and in assay [6] was “inactive” throughout. The “odorant receptor agonist call” value in [7], in [8], in [9] and in [10] was “inactive” each time.

With `CCCCCCCCS`, the “odorant receptor agonist call” value in assay [1], in assay [2], in assay [3], in [4], in assay [5] and in [6] was “inactive” each time. Besides, the “odorant receptor agonist call” value in assay [7], in [8], in [9] and in assay [10] was “inactive” in each case.
